Experimental data reported in ChEMBL document CHEMBL4673287, “Synthesis and biological evaluation of novel antipsychotic trans-4-(2-(1,2,4,5-tetrahydro-3H-benzo[d]azepin-3-yl)ethyl)cyclohexan-1-amine derivatives targeting dopamine/serotonin receptor subtypes” (Bioorg Med Chem Lett, 2021).

Columns and labels:
[1] = target: Histamine H1 receptor (Homo sapiens) (UniProt P35367); test: Displacement of [3H]-pyrilamine from human H1 histamine receptor expressed in human HEK293 cells at 10 uM relative to control; type: cell-based
[2] = target: T1, 5-hydroxytryptamine receptor 2A (Homo sapiens, UniProt P28223); test: Displacement of [3H]ketanserin from recombinant human 5-HT2A receptor expressed in human HEK293 cells at 10 uM relative to control; type: cell-based
[3] = target: Adrenergic receptor alpha-1 (Rattus norvegicus) (UniProt P15823+P23944+P43140); test: Displacement of [3H]-prazosin from adrenergic alpha1 in rat cerebral cortex at 10 uM relative to control; type: tissue-based
D(2) dopamine receptor [4] = target: T2, D(2) dopamine receptor (Homo sapiens, UniProt P14416); test: Displacement of [3H]-spiperone from recombinant human D2L receptor expressed in CHO cells at 10 uM relative to control; type: cell-based
D(3) dopamine receptor [5] = target: T3, D(3) dopamine receptor (Homo sapiens, UniProt P35462); test: Displacement of [3H]methyl-spiperone from recombinant human D3 receptor expressed in CHO cells at 10 uM relative to control; type: cell-based
[6] = target: T4, 5-hydroxytryptamine receptor 1A (Homo sapiens) (UniProt P08908); test: Displacement of [3H]OH-DPAT from recombinant human 5-HT1A receptor expressed in human HEK293 cells at 10 uM relative to control; type: cell-based
T4 sequence (whole entry): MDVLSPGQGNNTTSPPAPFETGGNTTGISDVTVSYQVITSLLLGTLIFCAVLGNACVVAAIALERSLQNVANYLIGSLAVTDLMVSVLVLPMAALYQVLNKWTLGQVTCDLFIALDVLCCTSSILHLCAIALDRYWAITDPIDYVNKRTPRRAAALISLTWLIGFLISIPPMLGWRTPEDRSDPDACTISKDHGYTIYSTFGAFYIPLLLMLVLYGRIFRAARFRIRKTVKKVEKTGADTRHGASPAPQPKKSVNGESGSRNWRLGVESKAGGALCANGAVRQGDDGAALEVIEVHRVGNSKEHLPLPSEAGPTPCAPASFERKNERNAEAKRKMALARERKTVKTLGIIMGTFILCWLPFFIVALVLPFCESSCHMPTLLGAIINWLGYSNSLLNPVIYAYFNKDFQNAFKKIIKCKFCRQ

D(2) dopamine receptor [7] = target: T2, D(2) dopamine receptor; test: Displacement of [3H]-spiperone from recombinant human D2L receptor expressed in CHO cells; type: cell-based
How it was run: (§1)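 Eight-concentration displacement curves, two independent experiments in duplicate, value is the mean Ki.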

D(3) dopamine receptor [8] = target: T3, D(3) dopamine receptor; test: Displacement of [3H]methyl-spiperone from recombinant human D3 receptor expressed in CHO cells; type: cell-based
[9] = target: T5, 5-hydroxytryptamine receptor 1A (Homo sapiens, UniProt P08908); test: Displacement of [3H]OH-DPAT from recombinant human 5-HT1A receptor expressed in human HEK293 cells; type: cell-based; how it was run: as §1
T5 sequence (P08908 whole entry): T4 sequence (whole entry)

[10] = Metabolic stability in rat liver microsomes assessed as intrinsic clearance; type: ADME, Microsome; conditions: read-out: CLH
[11] = Metabolic stability in rat liver microsomes assessed as half life; type: ADME, Microsome
[12] = Metabolic stability in human liver microsomes assessed as intrinsic clearance; type: ADME, Microsome; conditions: read-out: CLH
[13] = Metabolic stability in human liver microsomes assessed as half life; type: ADME, Microsome
[14] = target: T1, 5-hydroxytryptamine receptor 2A; test: Displacement of [3H]ketanserin from recombinant human 5-HT2A receptor expressed in human HEK293 cells; type: cell-based; how it was run: as §1
Rattus norvegicus = test: Antipsychotic activity in orally dosed Sprague-Dawley rat assessed as inhibition of PCP-induced hyperactivity administered 20 mins before PCP stimulation and measured after 1 hr; type: functional, organism-based; conditions: dose 1-10 mg/kg, time 80.0 min
How it was run: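 Male Sprague-Dawley rats dosed orally 20 min before PCP (5 mg/kg) injection. Locomotor activity recorded for 1 h after PCP, read as total travel distance. Mean ± standard error of the mean, n = 8-10 per group.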

T3 sequence (P35462 whole entry): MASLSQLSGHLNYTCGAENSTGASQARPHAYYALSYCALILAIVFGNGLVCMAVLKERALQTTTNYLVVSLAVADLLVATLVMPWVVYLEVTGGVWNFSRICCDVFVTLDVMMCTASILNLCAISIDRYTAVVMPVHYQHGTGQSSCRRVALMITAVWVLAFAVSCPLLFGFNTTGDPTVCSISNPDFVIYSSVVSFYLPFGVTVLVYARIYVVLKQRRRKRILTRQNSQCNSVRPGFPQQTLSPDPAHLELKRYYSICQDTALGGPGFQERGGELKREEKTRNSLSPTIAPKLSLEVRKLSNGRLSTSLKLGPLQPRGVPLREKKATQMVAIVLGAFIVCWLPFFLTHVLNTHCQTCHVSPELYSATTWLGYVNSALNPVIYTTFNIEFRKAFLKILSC
Histamine H1 receptor (Homo sapiens), sequence (P35367 whole entry): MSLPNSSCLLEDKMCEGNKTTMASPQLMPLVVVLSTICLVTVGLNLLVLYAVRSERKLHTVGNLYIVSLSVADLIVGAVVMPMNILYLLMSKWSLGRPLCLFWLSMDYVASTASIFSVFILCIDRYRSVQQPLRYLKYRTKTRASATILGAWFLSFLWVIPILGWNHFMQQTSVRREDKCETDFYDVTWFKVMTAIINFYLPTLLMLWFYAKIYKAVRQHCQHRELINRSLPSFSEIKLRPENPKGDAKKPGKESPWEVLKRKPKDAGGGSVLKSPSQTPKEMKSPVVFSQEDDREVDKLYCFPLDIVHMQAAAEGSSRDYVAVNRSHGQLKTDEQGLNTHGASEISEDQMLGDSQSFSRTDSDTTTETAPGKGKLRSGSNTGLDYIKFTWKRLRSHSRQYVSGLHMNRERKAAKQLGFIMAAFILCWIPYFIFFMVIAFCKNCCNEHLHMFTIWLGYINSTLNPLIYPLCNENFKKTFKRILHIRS
T2 sequence (P14416 whole entry): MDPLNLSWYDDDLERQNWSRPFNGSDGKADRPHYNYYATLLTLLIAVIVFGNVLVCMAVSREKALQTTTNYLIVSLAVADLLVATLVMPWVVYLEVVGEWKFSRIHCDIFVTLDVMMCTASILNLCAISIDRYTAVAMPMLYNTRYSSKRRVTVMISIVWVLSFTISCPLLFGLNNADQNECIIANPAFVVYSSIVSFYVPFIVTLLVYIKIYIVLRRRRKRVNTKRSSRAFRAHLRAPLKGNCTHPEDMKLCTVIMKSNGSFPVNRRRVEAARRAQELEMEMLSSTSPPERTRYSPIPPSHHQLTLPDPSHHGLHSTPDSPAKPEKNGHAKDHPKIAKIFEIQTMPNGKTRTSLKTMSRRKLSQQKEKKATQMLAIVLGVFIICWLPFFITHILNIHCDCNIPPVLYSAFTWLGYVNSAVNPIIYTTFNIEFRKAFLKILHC
T1 sequence (P28223 whole entry): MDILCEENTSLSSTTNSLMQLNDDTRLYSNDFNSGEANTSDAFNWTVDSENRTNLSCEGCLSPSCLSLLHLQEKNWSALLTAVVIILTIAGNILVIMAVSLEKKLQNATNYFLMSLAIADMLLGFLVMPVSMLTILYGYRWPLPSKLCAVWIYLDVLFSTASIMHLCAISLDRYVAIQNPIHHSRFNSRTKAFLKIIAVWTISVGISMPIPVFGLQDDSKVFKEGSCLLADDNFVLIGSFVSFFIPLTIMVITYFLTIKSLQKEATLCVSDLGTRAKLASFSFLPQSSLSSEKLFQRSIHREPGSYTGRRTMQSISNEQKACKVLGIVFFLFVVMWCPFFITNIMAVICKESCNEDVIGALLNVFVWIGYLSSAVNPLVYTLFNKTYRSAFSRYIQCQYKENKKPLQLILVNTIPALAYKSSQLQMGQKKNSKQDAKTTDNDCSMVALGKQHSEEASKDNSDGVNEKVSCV

SMILES | inhibition [1] [%] | inhibition [2] [%] | inhibition [3] [%] | Ki (D(2) dopamine receptor [7]) [nM] | Ki (D(3) dopamine receptor [8]) [nM] | Ki [9] [nM] | other results
CC1CN(CC[C@H]2CC[C@H](NC(=O)N(C)C)CC2)CCc2ccc(Cl)cc21 (mixture of isomers) | 25.8 | 19.6 | 38 | – | – | – | inhibition (D(2) dopamine receptor [4]): 54.5%; inhibition (D(3) dopamine receptor [5]): 68%; inhibition [6]: 26.9%
C[C@H]1CN(CC[C@H]2CC[C@H](NC(=O)c3ccco3)CC2)CCc2ccc(Cl)cc21 | – | – | – | 19.3 | 1.8 | 10.6 | –
C[C@H]1CN(CC[C@H]2CC[C@H](NC(=O)N3CCOCC3)CC2)CCc2ccc(Cl)cc21 | 33.3 | 50.6 | 48 | 2.9 | 1.8 | – | inhibition [6]: 86.1%
C[C@H]1CN(CC[C@H]2CC[C@H](N3C(=O)CCC3=O)CC2)CCc2ccc(Cl)cc21 | 62.4 | 47.4 | 62.1 | – | 191 | 93.4 | inhibition (D(2) dopamine receptor [4]): 79.8%
CCCC(=O)N[C@H]1CC[C@H](CCN2CCc3ccc(Cl)cc3[C@@H](C)C2)CC1 | 27 | 52.7 | 18.7 | 84 | 8.1 | – | inhibition [6]: 81.3%
C[C@H]1CN(CC[C@H]2CC[C@H](NC(=O)N(C)C)CC2)CCc2ccc(Cl)cc21 | 59.6 | – | 44.1 | 5.9 | 0.5 | 14.5 | microsomal CLint [10]: 59.7 µL/min/mg; half-life [11]: 23.2 min; microsomal CLint [12]: 42.4 µL/min/mg; half-life [13]: 32.7 min; Ki [14]: 25.6 nM; Activity (Rattus norvegicus): Dose-dependent effect
C[C@H]1CN(CC[C@H]2CC[C@H](NC(=O)C3CCCCC3)CC2)CCc2ccc(Cl)cc21 | 36.8 | 38.2 | 35.3 | 99.3 | 17.5 | – | inhibition [6]: 69.9%
C[C@H]1CN(CC[C@H]2CC[C@H](NC(=O)[C@@H]3CCCN3)CC2)CCc2ccc(Cl)cc21 | 60.1 | 89 | 75.8 | 25.3 | 9.5 | 74.7 | –
CCN(CC)C(=O)N[C@H]1CC[C@H](CCN2CCc3ccc(Cl)cc3[C@@H](C)C2)CC1 | 69.2 | 73.6 | 29.1 | 91.1 | 15 | – | inhibition [6]: 75.2%
C[C@H]1CN(CC[C@H]2CC[C@H](NC(=O)C3CC3)CC2)CCc2ccc(Cl)cc21 | 33.2 | 56.6 | 57.6 | 9.8 | 8.2 | 191 | –
CN1CCN(C2=Nc3cc(Cl)ccc3Nc3ccccc32)CC1 | – | – | – | – | – | – | Activity (Rattus norvegicus): Dose-dependent effect
C[C@H]1CN(CC[C@H]2CC[C@H](N3C(=O)[C@H]4CCCC[C@H]4C3=O)CC2)CCc2ccc(Cl)cc21 | 86.1 | 76.9 | 63.2 | 14.1 | 9.3 | 6.6 | –
C[C@H]1CN(CC[C@H]2CC[C@H](NC(=O)N(C)c3ccccc3)CC2)CCc2ccc(Cl)cc21 | 75 | 58.8 | 38.6 | 189 | 17.2 | – | inhibition ([6]; filed as antagonist): 82.3%
CCN(C)C(=O)N[C@H]1CC[C@H](CCN2CCc3ccc(Cl)cc3[C@@H](C)C2)CC1 | 49.7 | 85.9 | 43.5 | 23.9 | 7.2 | 36 | –
C[C@H]1CN(CC[C@H]2CC[C@H](N3C(=O)CC4(CCCC4)CC3=O)CC2)CCc2ccc(Cl)cc21 | – | – | 60.9 | 12.1 | 1.2 | 4.3 | Ki [14]: 16.2 nM
COc1ccc2[nH]c([S+]([O-])Cc3ncc(C)c(OC)c3C)nc2c1 (centres undefined) [OMEPRAZOLE] | – | – | – | – | – | – | microsomal CLint [10]: 193 µL/min/mg; half-life [11]: 38.5 min
C[C@H]1CN(CC[C@H]2CC[C@H](N3C(=O)c4ccccc4C3=O)CC2)CCc2ccc(Cl)cc21 | 40.8 | 36.3 | 37.2 | 5.8 | – | – | inhibition (D(3) dopamine receptor [5]): 82%; inhibition [6]: 82.6%
C[C@H]1CN(CC[C@H]2CC[C@H](N3C(=O)[C@@H]4[C@H](C3=O)[C@@H]3C=C[C@H]4C3)CC2)CCc2ccc(Cl)cc21 | – | 82.8 | 74.4 | 43.7 | 6.9 | 22.8 | –
C[C@@H]1CN(CC[C@H]2CC[C@H](NC(=O)N(C)C)CC2)CCc2ccc(Cl)cc21 | 46.5 | 72 | 48.3 | 290 | 195 | – | inhibition [6]: 83.9%
C[C@H]1CN(CC[C@H]2CC[C@H](NC(=O)Nc3ccccc3)CC2)CCc2ccc(Cl)cc21 | – | 67 | 53.8 | 2.8 | 1.5 | – | inhibition ([1]; filed as antagonist): 88.2%
C[C@H]1CN(CC[C@H]2CC[C@H](NC(=O)N3CCCC3)CC2)CCc2ccc(Cl)cc21 | 56.8 | 87.4 | 60.3 | 6.3 | 1.1 | 5.3 | –
COc1ccc2c(c1)[C@]13CCCC[C@@H]1[C@H](C2)N(C)CC3 [DEXTROMETHORPHAN] | – | – | – | – | – | – | microsomal CLint [12]: 59.7 µL/min/mg; half-life [13]: 23.2 min
C[C@H]1CN(CC[C@H]2CC[C@H](N3C(=O)[C@@H]4[C@@H]5CC[C@@H](C5)[C@@H]4C3=O)CC2)CCc2ccc(Cl)cc21 | – | 80.8 | 79.2 | 31.6 | 3.3 | 24.9 | –
C[C@H]1CN(CC[C@H]2CC[C@H](NC(=O)[C@@H]3CCCO3)CC2)CCc2ccc(Cl)cc21 | 32.2 | 69.6 | 36.4 | 20.6 | 19.1 | 98.3 | –
